Laboratory results: ChEMBL document CHEMBL3352149, “Promiscuity and selectivity in covalent enzyme inhibition: a systematic study of electrophilic fragments” (J Med Chem, 2014)
The source made the active and inactive calls. The calls are words filed in the database; no cut-off is given here.

Assays:
Escherichia coli [1] = test: Inhibition of Escherichia coli MetAP at 25 uM after 20 mins by HPLC analysis
Outline: (§1)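 Endpoint assay. Enzyme (50 nM) was preincubated with 25 μM compound for 20 min at 37 °C in 50 mM Tris pH 7.5, 100 mM NaCl, 100 μM CoCl2, 0.075% BSA. MGMM substrate (400 μM) was then added for 15 min (human MetAP-1) or 20 min (E. coli MetAP). Reactions were stopped with TFA. GMM product was quantified by RP-HPLC, UV 214 nm. Triplicate.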

[2] = biological target: Methionine aminopeptidase 1 (Homo sapiens) (UniProt P53582); test: Inhibition of human MetAP at 25 uM after 20 mins by HPLC analysis; outline: as §1
Escherichia coli [3] = test: Inhibition of wild-type Escherichia coli MurA compound preincubated for 10 mins before substrate addition at 25 uM measured after 15 mins by LC-MS method
Escherichia coli [4] = test: Inhibition of wild-type Escherichia coli MurB compound preincubated for 10 mins before substrate addition at 25 uM measured after 15 mins by LC-MS method
Outline: (§2)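 E. coli wild-type enzyme (4 nM) was preincubated with 25 μM compound for 10 min at 37 °C. Enzymatically generated nucleotide-sugar substrate (~200 μM) plus ATP (~200 μM), or NADPH 200 μM for MurB, was added for 10 min. Reactions were started with amino-acid cosubstrate (MurC–F) or EP-UNAG (MurB), run 15 min at 37 °C, and quenched with formic acid. Product was measured by negative-ESI LC-MS EIC peak area. MgCl2: MurC 10, MurD/E 2, MurF 5 mM; MurB had 5 mM KCl. All in 50 mM NH4HCO3, 0.07% BSA, 1% DMSO; triplicate.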

Escherichia coli [5] = test: Inhibition of wild-type Escherichia coli MurC compound preincubated for 10 mins before substrate addition at 25 uM measured after 15 mins by LC-MS method; outline: as §2
Escherichia coli [6] = test: Inhibition of wild-type Escherichia coli MurD compound preincubated for 10 mins before substrate addition at 25 uM measured after 15 mins by LC-MS method; outline: as §2
Escherichia coli [7] = test: Inhibition of wild-type Escherichia coli MurE compound preincubated for 10 mins before substrate addition at 25 uM measured after 15 mins by LC-MS method; outline: as §2
Escherichia coli [8] = test: Inhibition of wild-type Escherichia coli MurF compound preincubated for 10 mins before substrate addition at 25 uM measured after 15 mins by LC-MS method; outline: as §2
[9] = GSH reactivity of the compound assessed as adducts formation by RP-HPLC analysis
Outline: (§3)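 Fresh aqueous glutathione (10 mM solution) was added to 50 mM Tris-maleate buffer, pH 7.5. The reaction was started with compound from 10 mM DMSO stock (final 250 μM). Mixtures were followed by reversed-phase HPLC on an ODS column with a gradient to 100% B; rate constants are given in l·mol⁻¹·s⁻¹.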

HeLa = test: Cytotoxicity against human HeLa cells assessed as reduction in cell viability after 24 hrs by CellTiter-Blue assay; format: cell-based
Outline: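 HeLa cells seeded in triplicate at 5×10^3 cells/well and grown 24 h at 37 °C/5% CO2. Compounds at varying concentrations were added as a 2x stock in phenol-red-free DMEM with FBS, penicillin/streptomycin, sodium pyruvate and L-glutamine, then left 24 h. Medium was replaced with CellTiter-Blue medium for 3 h. A570/A610 was read after background subtraction, as % of untreated controls; EC50 derived.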

[10] = GSH reactivity of the compound assessed as adducts formation meaured over 3 hrs by RP-HPLC analysis; outline: as §3
[11] = biological target: Genome polyprotein (dengue virus type 2) (UniProt P12823); test: Inhibition of Dengue virus serotype 2 NS2B-NS3 protease at 50 uM
[12] = biological target: Genome polyprotein (West Nile virus) (UniProt P06935); test: Inhibition of West Nile virus NS2B-NS3 protease at 50 uM
Prothrombin (Bos taurus) = Prothrombin (Bos taurus) (UniProt P00735); test: Inhibition of Bovine thrombin using Boc-Val-Pro-Arg-AMC as substrate compound preincubated at 25 uM for 15 mins by fluorescence assay
Outline: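 Bovine thrombin (final 10 nM) was preincubated 15 min with 25 μM compound in 50 mM Tris-HCl pH 7.5, 150 mM NaCl, 0.05% Tween 20. The reaction was started with Boc-Val-Pro-Arg-AMC (50 μM final). Fluorescence (ex 355/em 460 nm) was monitored continuously for 10 min; activity taken as slope (RFU/s). Triplicate.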

[13] = GSH reactivity of the compound assessed as half life by RP-HPLC analysis
Escherichia coli [14] = test: Induction of covalent MurE enzyme adduct formation preincubated with UNAG substrate for 10 mins compound treated at 300 uM after 1 hr by ESI-MS analysis
Escherichia coli [15] = test: Induction of covalent MurA enzyme adduct formation preincubated with UNAG substrate for 10 mins compound treated at 300 uM after 1 hr by ESI-MS analysis
Outline: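 E. coli MurA (25 μM) preincubated with UNAG 300 μM for 10 min at 37 °C, then test compound added at 300 μM. Incubation ran 60 min at 37 °C in 50 mM NH₄HCO₃, pH 7.9. Samples were spin-desalted on Sephadex G-25, then analysed by flow-injection positive-mode ESI-MS for enzyme adducts. Untreated enzyme served as control.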

Escherichia coli [16] = test: Induction of covalent MetAP enzyme adduct formation at 300 uM after 1 hr by ESI-MS analysis
Outline: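 E. coli MetAP (25 μM) was incubated with 300 μM compound for 60 min at 37 °C in 50 mM NH4HCO3, pH 7.9, with 200 μM CoCl2. Untreated enzyme served as control. Samples were spin-desalted on Sephadex G-25 and analysed by flow-injection ESI-MS in positive mode (isocratic water/acetonitrile 95/5 with 0.1% formic acid), looking for covalent adducts.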

Sequence of Genome polyprotein (West Nile virus) (P06935 whole entry): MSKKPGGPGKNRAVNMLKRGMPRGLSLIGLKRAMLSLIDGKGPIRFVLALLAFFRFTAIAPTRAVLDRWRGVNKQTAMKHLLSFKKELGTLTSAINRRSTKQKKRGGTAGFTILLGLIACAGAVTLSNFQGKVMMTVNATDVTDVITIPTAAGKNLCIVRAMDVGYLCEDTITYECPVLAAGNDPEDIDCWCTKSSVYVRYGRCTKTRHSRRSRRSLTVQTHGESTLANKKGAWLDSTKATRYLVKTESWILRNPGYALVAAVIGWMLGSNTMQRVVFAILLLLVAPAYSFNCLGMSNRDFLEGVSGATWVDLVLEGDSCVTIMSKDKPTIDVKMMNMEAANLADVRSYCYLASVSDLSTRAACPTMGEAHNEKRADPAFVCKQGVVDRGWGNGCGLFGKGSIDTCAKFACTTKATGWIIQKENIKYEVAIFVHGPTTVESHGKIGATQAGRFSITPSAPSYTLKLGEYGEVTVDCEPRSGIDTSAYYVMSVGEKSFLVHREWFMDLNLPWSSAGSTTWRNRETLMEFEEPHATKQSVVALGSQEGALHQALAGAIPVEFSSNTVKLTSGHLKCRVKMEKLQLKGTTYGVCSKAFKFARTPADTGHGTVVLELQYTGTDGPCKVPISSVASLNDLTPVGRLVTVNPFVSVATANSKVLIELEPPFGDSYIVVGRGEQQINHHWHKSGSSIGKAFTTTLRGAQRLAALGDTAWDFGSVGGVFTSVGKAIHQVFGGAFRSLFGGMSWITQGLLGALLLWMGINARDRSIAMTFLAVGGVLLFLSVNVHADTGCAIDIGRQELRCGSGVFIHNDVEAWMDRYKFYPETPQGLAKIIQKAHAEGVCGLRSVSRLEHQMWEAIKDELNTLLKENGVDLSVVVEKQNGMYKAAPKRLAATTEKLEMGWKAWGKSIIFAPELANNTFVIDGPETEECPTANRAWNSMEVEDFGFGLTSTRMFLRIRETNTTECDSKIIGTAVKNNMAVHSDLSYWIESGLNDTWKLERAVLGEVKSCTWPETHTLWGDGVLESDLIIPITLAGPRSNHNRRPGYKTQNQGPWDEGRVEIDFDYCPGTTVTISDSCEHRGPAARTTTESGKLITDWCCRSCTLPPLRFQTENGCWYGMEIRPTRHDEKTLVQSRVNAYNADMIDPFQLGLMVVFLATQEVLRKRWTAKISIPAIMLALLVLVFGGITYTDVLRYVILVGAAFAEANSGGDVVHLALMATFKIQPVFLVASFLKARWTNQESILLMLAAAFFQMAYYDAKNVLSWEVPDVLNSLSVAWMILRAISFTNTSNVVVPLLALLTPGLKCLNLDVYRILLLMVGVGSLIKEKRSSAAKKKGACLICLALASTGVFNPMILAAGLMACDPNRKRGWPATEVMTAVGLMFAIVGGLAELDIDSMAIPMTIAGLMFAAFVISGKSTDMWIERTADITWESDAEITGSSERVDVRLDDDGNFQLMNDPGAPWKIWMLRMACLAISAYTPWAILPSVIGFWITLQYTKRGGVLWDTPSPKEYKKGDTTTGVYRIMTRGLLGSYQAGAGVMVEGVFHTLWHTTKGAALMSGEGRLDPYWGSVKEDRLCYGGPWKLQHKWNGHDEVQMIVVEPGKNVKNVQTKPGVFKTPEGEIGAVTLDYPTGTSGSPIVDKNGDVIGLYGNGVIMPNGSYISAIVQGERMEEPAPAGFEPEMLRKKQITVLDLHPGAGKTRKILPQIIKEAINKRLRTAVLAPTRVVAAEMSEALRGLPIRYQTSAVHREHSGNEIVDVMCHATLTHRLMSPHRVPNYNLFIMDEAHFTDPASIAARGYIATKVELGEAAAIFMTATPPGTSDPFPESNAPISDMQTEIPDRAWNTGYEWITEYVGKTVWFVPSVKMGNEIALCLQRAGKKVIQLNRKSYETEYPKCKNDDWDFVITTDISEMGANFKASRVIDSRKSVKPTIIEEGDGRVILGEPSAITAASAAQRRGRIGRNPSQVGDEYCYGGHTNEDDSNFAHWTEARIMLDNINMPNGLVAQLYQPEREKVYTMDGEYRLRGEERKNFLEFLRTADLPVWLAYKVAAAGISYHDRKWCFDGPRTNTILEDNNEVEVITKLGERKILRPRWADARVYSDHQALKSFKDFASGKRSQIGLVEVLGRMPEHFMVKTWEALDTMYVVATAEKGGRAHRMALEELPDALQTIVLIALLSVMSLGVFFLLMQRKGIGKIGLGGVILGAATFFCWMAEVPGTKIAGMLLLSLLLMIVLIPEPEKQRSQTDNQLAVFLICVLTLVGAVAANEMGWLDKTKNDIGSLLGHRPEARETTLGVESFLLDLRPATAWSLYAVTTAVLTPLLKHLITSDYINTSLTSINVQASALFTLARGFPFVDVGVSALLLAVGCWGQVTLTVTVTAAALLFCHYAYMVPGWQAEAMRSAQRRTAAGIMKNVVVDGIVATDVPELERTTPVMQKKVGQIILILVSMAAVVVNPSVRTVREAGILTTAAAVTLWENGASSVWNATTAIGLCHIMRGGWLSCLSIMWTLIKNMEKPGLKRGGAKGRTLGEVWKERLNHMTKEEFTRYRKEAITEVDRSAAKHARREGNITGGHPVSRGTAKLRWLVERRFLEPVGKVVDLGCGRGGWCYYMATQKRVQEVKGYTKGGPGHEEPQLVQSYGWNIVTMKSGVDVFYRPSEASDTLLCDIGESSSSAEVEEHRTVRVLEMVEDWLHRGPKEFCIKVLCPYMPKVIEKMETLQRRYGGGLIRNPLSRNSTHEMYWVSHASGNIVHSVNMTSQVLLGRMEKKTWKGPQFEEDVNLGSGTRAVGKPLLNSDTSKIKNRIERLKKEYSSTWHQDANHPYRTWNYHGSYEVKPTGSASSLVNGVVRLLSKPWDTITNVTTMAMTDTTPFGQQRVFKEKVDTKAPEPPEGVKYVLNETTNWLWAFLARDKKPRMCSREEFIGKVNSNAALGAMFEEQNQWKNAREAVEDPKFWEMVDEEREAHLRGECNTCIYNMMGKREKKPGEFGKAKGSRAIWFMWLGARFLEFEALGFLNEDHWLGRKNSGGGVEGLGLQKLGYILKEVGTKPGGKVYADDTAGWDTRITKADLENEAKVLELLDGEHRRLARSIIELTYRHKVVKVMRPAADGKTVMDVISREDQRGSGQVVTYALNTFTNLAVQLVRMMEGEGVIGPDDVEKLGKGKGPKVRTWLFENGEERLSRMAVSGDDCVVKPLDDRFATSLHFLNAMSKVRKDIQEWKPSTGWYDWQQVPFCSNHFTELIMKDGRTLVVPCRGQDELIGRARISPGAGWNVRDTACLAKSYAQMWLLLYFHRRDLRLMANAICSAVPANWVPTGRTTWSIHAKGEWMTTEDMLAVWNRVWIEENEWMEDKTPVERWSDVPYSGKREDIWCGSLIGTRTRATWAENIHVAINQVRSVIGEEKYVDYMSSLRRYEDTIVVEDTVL

SMILES	inhibition (Escherichia coli [1]) [%]	inhibition [2] [%]	inhibition (Escherichia coli [3]) [%]	inhibition (Escherichia coli [4]) [%]	inhibition (Escherichia coli [5]) [%]	inhibition (Escherichia coli [6]) [%]	inhibition (Escherichia coli [7]) [%]	inhibition (Escherichia coli [8]) [%]	Activity [9] [L/mol/s]	EC50 (HeLa) [µM]	Activity [10] [%]	inhibition [11] [%]	inhibition [12] [%]	inhibition (Prothrombin (Bos taurus)) [%]	T1/2 [13] [h]	Activity (Escherichia coli [14]) [L/mol/s]	Activity (Escherichia coli [15])	Activity (Escherichia coli [16]) [L/mol/s]
C=CC(=O)NCCCC	< 15	20	< 15	< 15	< 15	< 15	< 15	< 15	< 0.1	> 100	< 5	< 15	< 15	< 15				
COc1ccc(NC(=O)C2CC(Br)=NO2)cc1 (stereo not given)	< 15	< 15	< 15	< 15	< 15	< 15	18	< 15	< 0.1			< 15	21	< 15	> 200			
O=C(NCCc1ccccc1)C1CC(Br)=NO1 (stereo not given)	< 15	< 15	< 15	16	< 15	18	23	< 15	< 0.1			< 15	< 15	< 15	> 200			
C=CC(=O)NCc1ccccc1	< 15	< 15	< 15	< 15	< 15	< 15	< 15	< 15	< 0.1		< 5	< 15	< 15	< 15				
O=C(Nc1ccc(F)cc1)C1CC(Br)=NO1 (stereo not given)	< 15	< 15	< 15	< 15	< 15	< 15	23	21	< 0.1			< 15	< 15	< 15	> 200			
CCCCNC(=O)C[S+](C)C	< 15	< 15	< 15	< 15	< 15	< 15	29	< 15		> 100		< 15	< 15	< 15		< 0.1		
C=CC(=O)Nc1ccc([N+](=O)[O-])cc1	< 15	< 15	< 15	< 15	< 15	< 15	< 15	< 15	< 0.1		< 5	< 15	< 15	< 15				
O=C(NCc1ccccc1)C1CC(Br)=NO1 (stereo not given)	< 15	< 15	< 15	18	< 15	16	< 15	15	< 0.1			< 15	< 15	< 15	> 200			
C=CC(=O)NC(CCCC)C(=O)OC (stereo not given)	< 15	< 15	< 15	< 15	< 15	< 15	< 15	< 15	< 0.1		< 5	< 15	< 15	< 15				
CCCCNC(=O)C1CC(Br)=NO1 (stereo not given)	< 15	< 15	< 15	< 15	< 15	< 15	27	< 15	< 0.1	> 100		< 15	< 15	< 15	> 200			
O=C(NC1CCCC1)C1CC(Br)=NO1 (stereo not given)	< 15	< 15	< 15	< 15	< 15	15	16	< 15	< 0.1			< 15	< 15	< 15	> 200			
C=CC(=O)NC1CCCC1	< 15	17	< 15	< 15	< 15	< 15	< 15	< 15	< 0.1		< 5	< 15	< 15	< 15				
C=CC(=O)Nc1ccc(C)cc1	< 15	< 15	< 15	< 15	< 15	< 15	< 15	< 15	< 0.1		< 5	< 15	< 15	< 15				
Cc1ccc(NC(=O)C2CC(Br)=NO2)cc1 (stereo not given)	19	< 15	< 15	< 15	< 15	< 15	< 15	< 15	< 0.1			< 15	22	< 15	> 200			
C=CC(=O)NCCc1ccccc1	< 15	< 15	< 15	< 15	< 15	< 15	< 15	< 15	< 0.1		< 5	< 15	< 15	< 15				
C=CC(=O)Nc1ccc(OC)cc1	< 15	< 15	< 15	< 15	< 15	< 15	< 15	< 15	< 0.1		< 5	< 15	< 15	< 15				
C[S+](C)CC(=O)Nc1ccccc1	< 15	< 15	< 15	< 15	< 15	< 15	32	< 15		> 100		< 15	< 15	< 15		< 0.1	inactive	< 0.1
